Test results reported in ChEMBL document CHEMBL1821582, “SAR analysis of innovative selective small molecule antagonists of sphingosine-1-phosphate 4 (S1P₄) receptor” (Bioorg Med Chem Lett, 2011).
One block for each compound: values may come before it. The source made the active and inactive calls. No cut-off for these calls is given here.

What was measured:
[1] = molecular target: T1, Sphingosine 1-phosphate receptor 4 (Homo sapiens, UniProt O95977); assay: Antagonist activity at human S1P4 receptor expressed in EDG6-bla U2OS cells coexpressing human endothelial differentiation gene 6 linked to GAL4-VP16 assessed as beta-lactamase expression by FRET assay; assay type: functional, cell-based
T1 sequence (O95977 whole entry): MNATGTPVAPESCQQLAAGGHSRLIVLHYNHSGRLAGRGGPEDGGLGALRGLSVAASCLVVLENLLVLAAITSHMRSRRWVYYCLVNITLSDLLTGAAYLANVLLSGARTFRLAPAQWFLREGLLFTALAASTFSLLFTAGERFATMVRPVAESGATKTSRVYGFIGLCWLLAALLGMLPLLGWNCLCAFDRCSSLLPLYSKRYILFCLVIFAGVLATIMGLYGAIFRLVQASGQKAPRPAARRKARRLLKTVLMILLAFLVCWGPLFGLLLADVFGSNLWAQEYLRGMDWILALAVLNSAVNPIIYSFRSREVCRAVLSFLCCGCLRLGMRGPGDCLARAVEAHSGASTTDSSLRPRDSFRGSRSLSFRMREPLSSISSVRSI
Method in brief: (§1)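 Human EDG6 (S1P4) Tango assay in U2OS cells: the receptor is fused via a TEV protease site to a GAL4-VP16 transcription factor, with a co-expressed beta-arrestin/TEV protease fusion. Read-out is a beta-lactamase reporter driven by a UAS response element. Compounds were tested up to 25 μM, with percentage inhibition at 25 μM; values are the mean of n = 3 determinations.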

[2] = molecular target: T2, Sphingosine 1-phosphate receptor 4 (Homo sapiens) (UniProt O95977); assay: Antagonist activity at human S1P4 receptor expressed in EDG6-bla U2OS cells coexpressing human endothelial differentiation gene 6 linked to GAL4-VP16 assessed as beta-lactamase expression at 25 uM by FRET assay; assay type: functional, cell-based; method in brief: as §1
T2 sequence (whole entry): T1 sequence (O95977 whole entry)

[3] = molecular target: T3, Sphingosine 1-phosphate receptor 1 (Homo sapiens, UniProt P21453); assay: Antagonist activity at S1P1 receptor; assay type: functional
T3 sequence (P21453 whole entry): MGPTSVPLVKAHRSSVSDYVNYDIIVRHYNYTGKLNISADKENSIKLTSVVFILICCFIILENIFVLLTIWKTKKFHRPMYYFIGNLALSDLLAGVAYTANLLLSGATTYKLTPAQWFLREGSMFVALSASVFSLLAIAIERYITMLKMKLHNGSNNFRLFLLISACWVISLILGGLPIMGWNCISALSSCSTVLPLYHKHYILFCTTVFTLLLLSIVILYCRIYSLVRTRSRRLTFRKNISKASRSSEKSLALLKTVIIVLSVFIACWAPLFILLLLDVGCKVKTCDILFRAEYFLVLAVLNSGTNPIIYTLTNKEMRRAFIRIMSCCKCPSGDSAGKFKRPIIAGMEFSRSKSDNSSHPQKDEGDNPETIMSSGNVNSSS

[4] = molecular target: T4, Sphingosine 1-phosphate receptor 3 (Homo sapiens, UniProt Q99500); assay: Antagonist activity at S1P3 receptor; assay type: functional
T4 sequence (Q99500 whole entry): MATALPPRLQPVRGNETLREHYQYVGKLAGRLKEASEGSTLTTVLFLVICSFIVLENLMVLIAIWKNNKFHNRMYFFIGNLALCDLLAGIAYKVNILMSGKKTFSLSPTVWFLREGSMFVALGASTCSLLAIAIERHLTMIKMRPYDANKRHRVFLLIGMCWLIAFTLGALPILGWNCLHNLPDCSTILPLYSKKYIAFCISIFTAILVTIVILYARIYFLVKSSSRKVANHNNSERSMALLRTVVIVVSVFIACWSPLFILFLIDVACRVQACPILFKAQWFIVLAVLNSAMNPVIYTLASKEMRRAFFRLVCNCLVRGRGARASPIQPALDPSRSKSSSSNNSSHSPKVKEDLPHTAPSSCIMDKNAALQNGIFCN

[5] = molecular target: T4, Sphingosine 1-phosphate receptor 3; assay: Inhibition of S1P3 receptor at 25 uM
[6] = molecular target: T5, Sphingosine 1-phosphate receptor 2 (Homo sapiens, UniProt O95136); assay: Antagonist activity at S1P2 receptor; assay type: functional
T5 sequence (O95136 whole entry): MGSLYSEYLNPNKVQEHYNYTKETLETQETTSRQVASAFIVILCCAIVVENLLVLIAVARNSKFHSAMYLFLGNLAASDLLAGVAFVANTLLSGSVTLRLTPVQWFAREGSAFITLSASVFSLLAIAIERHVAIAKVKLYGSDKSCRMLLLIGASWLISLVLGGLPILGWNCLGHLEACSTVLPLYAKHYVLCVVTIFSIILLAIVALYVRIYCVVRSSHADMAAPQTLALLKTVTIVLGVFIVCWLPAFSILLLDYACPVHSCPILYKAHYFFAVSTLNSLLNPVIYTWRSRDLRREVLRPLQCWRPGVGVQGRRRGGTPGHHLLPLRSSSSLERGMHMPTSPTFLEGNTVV

[7] = molecular target: T5, Sphingosine 1-phosphate receptor 2; assay: Inhibition of S1P2 receptor; details: concentration not given here
[8] = molecular target: T6, Sphingosine 1-phosphate receptor 5 (Homo sapiens, UniProt Q9H228); assay: Inhibition of S1P5 receptor at 25 uM
T6 sequence (Q9H228 whole entry): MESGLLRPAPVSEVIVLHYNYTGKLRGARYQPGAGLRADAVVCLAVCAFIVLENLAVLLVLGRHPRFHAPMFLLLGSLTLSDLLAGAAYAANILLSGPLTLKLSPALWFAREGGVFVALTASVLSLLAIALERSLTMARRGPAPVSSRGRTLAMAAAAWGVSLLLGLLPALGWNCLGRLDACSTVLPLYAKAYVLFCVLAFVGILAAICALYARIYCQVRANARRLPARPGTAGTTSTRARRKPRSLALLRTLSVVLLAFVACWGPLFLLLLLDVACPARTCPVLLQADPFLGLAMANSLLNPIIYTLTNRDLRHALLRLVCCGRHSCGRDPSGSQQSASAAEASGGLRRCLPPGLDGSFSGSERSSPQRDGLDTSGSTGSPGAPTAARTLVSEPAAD

[9] = molecular target: T3, Sphingosine 1-phosphate receptor 1; assay: Antagonist activity at S1P1 receptor upto 25 uM; assay type: functional
[10] = molecular target: T3, Sphingosine 1-phosphate receptor 1; assay: Inhibition of S1P1 receptor at 25 uM
[11] = molecular target: T5, Sphingosine 1-phosphate receptor 2; assay: Inhibition of S1P2 receptor at 25 uM
[12] = molecular target: T6, Sphingosine 1-phosphate receptor 5; assay: Antagonist activity at S1P5 receptor; assay type: functional

SMILES: Cc1ccc(C)c(-c2ccc(C(=O)Nc3c(C)cccc3C)n2C)c1
IC50 [1]: 6300 nM

SMILES: Cc1ccc(C)c(-c2cc(C(=O)Nc3c(C)cccc3C)co2)c1
IC50 [1]: 233 nM

SMILES: Cc1cccc(C)c1NC(=O)c1ccc(-c2cc(Cl)ccc2Cl)o1
IC50 [3]: > 20000 nM
IC50 [4]: > 20000 nM

SMILES: Cc1ccc(C)c(-c2coc(C(=O)Nc3c(C)cccc3C)c2)c1
IC50 [1]: 211 nM

SMILES: Cc1ccc(C)c(-c2cccc(C(=O)Nc3c(C)cccc3C)c2)c1
inhibition [5]: 40%
inhibition [10]: 30%
inhibition [11]: 25%
inhibition [8]: 40%
IC50 [1]: 75 nM

SMILES: Cc1ccc(C)c(-c2cc(C(=O)Nc3c(C)cccc3C)ccc2C)c1
IC50 [1]: 2400 nM

SMILES: Cc1ccc(C)c(-c2ccc(C(=O)Nc3c(C)cccc3C)o2)c1
IC50 [12]: > 20000 nM
IC50 [3]: > 20000 nM
IC50 [4]: > 20000 nM

SMILES: Cc1ccc(C)c(-c2cc(C)c(C(=O)Nc3c(C)cccc3C)o2)c1
IC50 [1]: 173 nM

SMILES: Cc1ccc(C)c(-c2oc(C(=O)Nc3c(C)cccc3C)cc2C)c1
IC50 [1]: 911 nM

Next, values leading:

Activity [2]: inactive
SMILES: Cc1cccc(C)c1NCc1ccc(-c2cc(Cl)ccc2Cl)o1

Activity [2]: inactive
SMILES: Cc1cccc(C)c1NC(=O)c1cccc(-c2cc(Cl)ccc2Cl)n1

inhibition [5]: 35%
IC50 [6]: 1100 nM
inhibition [7]: 40%
inhibition [8]: 30%
Activity [9]: inactive
IC50 [1]: 59 nM
SMILES: Cc1ccc(C)c(-c2ccc(C(=O)Nc3c(C)cccc3C)s2)c1

Activity [2]: inactive
SMILES: CCc1cccc(C)c1NC(=O)c1nnc(-c2cc(Cl)ccc2Cl)o1
